Reference: ChEMBL document CHEMBL3593222, “6-Phenoxy-2-phenylbenzoxazoles, novel inhibitors of receptor for advanced glycation end products (RAGE)” (Bioorg Med Chem, 2015)
Activity calls are given as the source filed them. The calls are words filed in the database; no cut-off is given here.

Assays:
Mus musculus [1] = experiment: Antialzheimer activity in APPsw/PS1 transgenic mouse assessed as reduction of total amyloid beta 1-40 level in brain homogenates at 50 mg/kg, po administered every 2 days for 4 weeks by ELISA; type: functional, organism-based
Summary of the method: (§1)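 Male APPsw/PS1 mice, 34 weeks old (n = 4–5), dosed by gavage at 50 mg/kg every 2 days for 4 weeks. Total Aβ1–40 and Aβ1–42 were measured by ELISA kit. Results given as mean ± SD.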

HT-22 [2] = experiment: Cytotoxicity against mouse HT22 cells assessed as cell viability at 10 uM after 18 hrs by MTT assay; type: cell-based; details: ht-22, 18 h, 10 µM
Summary of the method: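 HT22 cells were grown in DMEM with 10% FBS and penicillin/streptomycin at 37 °C in 5% CO2, and seeded at 5000 cells/well. Next day they were exposed to 10 µM compound for 18 h. MTT was then added for 3 h, formazan dissolved in acidic 2-propanol, and OD read at 570 nm. Viability is blank-corrected absorbance relative to control. Run in triplicate.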

Mus musculus [3] = experiment: Toxicity in APPsw/PS1 transgenic mouse at 50 mg/kg, po administered every 2 days for 4 weeks; type: organism-based; details: in vivo
HT-22 [4] = experiment: Neuroprotective activity in mouse HT22 cells assessed as inhibition of amyloid beta-induced cytotoxicity by measuring cell viability at 10 uM after 18 hrs by MTT assay; type: functional; details: HT-22, 18 h
Summary of the method: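 Aβ peptide was pretreated in HFIP, dried to a film, redissolved in DMSO, and aggregated at 200 µM in PBS for 24 h at 4 °C. HT22 cells (5000/well) were exposed the next day to 2 µM aggregated Aβ plus 10 µM compound for 18 h. Viability was read by MTT at 570 nm, and percent inhibition was calculated against Aβ with vehicle. Triplicate.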

Mus musculus [5] = experiment: Antialzheimer activity in APPsw/PS1 transgenic mouse assessed as reduction of total amyloid beta 1-42 level in brain homogenates at 50 mg/kg, po administered every 2 days for 4 weeks by ELISA; type: functional, organism-based; summary of the method: as §1
Mus musculus [6] = experiment: Antialzheimer activity in APPsw/PS1 transgenic mouse assessed as reduction of total amyloid beta 1-42 level in brain homogenates at 50 mg/kg, po administered every 2 days for 4 weeks by ELISA
[7] = biological target: Advanced glycosylation end product-specific receptor (Homo sapiens) (UniProt Q15109); experiment: Inhibition of human RAGE-amyloid beta-42 interaction at 4 uM preincubated for 30 mins measured after 1 hr by FRET assay relative to control
Summary of the method: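 Biotinylated human RAGE (2.5 µg) was premixed with 200 ng Cy3-streptavidin in PBS for 30 min at rt. Aβ42-FITC (50 µL of 40 nM) and compound (50 µL of 4 µM) were then added, in 200 µL final volume with 0.1% DMSO. Fluorescence was read 1 h later. FRET efficiency was computed from donor emission with and without acceptor, and percent inhibition was taken against vehicle. Triplicate.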

Mus musculus [8] = experiment: Antialzheimer activity in APPsw/PS1 transgenic mouse assessed as reduction of total amyloid beta 1-40 level in brain homogenates at 50 mg/kg, po administered every 2 days for 4 weeks by ELISA

Chain of Advanced glycosylation end product-specific receptor (Homo sapiens) (Q15109 whole entry): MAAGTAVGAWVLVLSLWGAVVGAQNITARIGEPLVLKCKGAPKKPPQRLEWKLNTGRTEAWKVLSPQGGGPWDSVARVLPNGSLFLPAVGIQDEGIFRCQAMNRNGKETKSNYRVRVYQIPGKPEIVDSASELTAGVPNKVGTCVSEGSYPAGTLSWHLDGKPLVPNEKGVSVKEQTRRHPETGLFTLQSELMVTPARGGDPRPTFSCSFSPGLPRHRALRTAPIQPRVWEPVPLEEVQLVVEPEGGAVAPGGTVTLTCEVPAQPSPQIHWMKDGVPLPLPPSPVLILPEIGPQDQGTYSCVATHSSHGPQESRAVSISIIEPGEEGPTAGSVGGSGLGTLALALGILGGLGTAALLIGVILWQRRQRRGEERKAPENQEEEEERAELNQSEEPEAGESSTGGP

CC(C)(C)OC(=O)N1CCN(CCCOc2ccc(-c3nc4ccc(Oc5ccc(Cl)cc5)cc4o3)cc2)CC1 was tested, and the Activity (Mus musculus [1]) was “Active”, the Activity (HT-22 [2]) was “Non-toxic” and the Activity (Mus musculus [3]) was “Non-toxic”. For the same compound, the inhibition at 10 µM (HT-22 [4]) was 65%, the Activity (Mus musculus [5]) was “Active” and the Activity (Mus musculus [6]) was “Active”. For the same compound, the inhibition [7] was 40% and the Activity (Mus musculus [8]) was “Active”.
